To fix the notation:
B1: tRNA (parent)
chain: GUUCCGUUGGCGUAAUGGUAACGCGUCUCCCUCCUAAGGAGAAGACUGCGGGUUCGAGUCCCGUACGGAACG

These results are taken from the RNAGym collection of RNA variant scans (doi:10.1126/science.aae0568).

Fewer inactive variants are shown than the library holds.

The series covers variants of B1. Nature of the series: yeast fitness relative to wild type (ratio to wild type); higher = fitter; tRNA-Arg(CCU), competitive growth, 37 C, YPD. An outline of the steps:
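Variants of the tRNA-Arg(CCU) gene, chemically synthesised with a 3% per-site mutation rate at 69 sites, were placed at the native genomic locus in Saccharomyces cerevisiae. The pooled strains were competed in YPD at 37°C for 24 hours in six parallel replicates. Gene amplicons from the start population and from each end population were read by 100-nucleotide paired-end sequencing. Darwinian fitness relative to wild type came from changes in genotype frequencies; genotypes needed ≥ 100 starting reads, and estimates < 0.5 were set to 0.5.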
For C11A G44A G48A, the yeast fitness stood at 0.68.

Regarding C11G A14U G17A A36G G41A U53A G58C A70C, the yeast fitness was no more than 0.5.

On to C11G A15U C31A G58C A70C, for which the yeast fitness is no more than 0.5.

With C11A U13A A20U G63A A65U, the yeast fitness was no more than 0.5.

For C11G A14G U35A C66U, the yeast fitness came to 0.535.

Regarding C11G A15G U26A U32A G38A A40C G58A, the yeast fitness is no more than 0.5.

On to C11A U13G C34G A43U C61G, for which the yeast fitness was no more than 0.5.

As to C11A U32A C33U U47A, the yeast fitness is no more than 0.5.

As to C11A U64C, the yeast fitness was found to be 0.638.

C11G A15C G41A C49G: the yeast fitness was no more than 0.5.

For the variant C11A U19G C49A, the yeast fitness was no more than 0.5.

Consider C11G A14G G48A C55U C66U G68C A69U, for which the yeast fitness is no more than 0.5.

On to C11A U59C C60A U64A, for which the yeast fitness was no more than 0.5.

Consider C11A U16C G18C A45C U59A, for which the yeast fitness was no more than 0.5.

As to C11A G56A, the yeast fitness was determined as 0.739.

C11A G56C: the yeast fitness is no more than 0.5.

On to C11A U16C G18C A45C A57C G67A G68C, for which the yeast fitness was no more than 0.5.

Regarding C11A G68C, the yeast fitness worked out at 0.656.

C11A U16C G18C A45C A57C G68C A69G: the yeast fitness was no more than 0.5.

With C11G A15G C33G A37G C60A, the yeast fitness came to 0.582.

Take C11A U19C C31U U53A: the yeast fitness is no more than 0.5.

As for C11G A14U G17A C61G C62G, the yeast fitness was no more than 0.5.

In the case of C11G A15C C24U A43U C66U, the yeast fitness is no more than 0.5.

As for C11G A14U A21U A69U, the yeast fitness was no more than 0.5.

Take C11A U47C: the yeast fitness amounted to 0.689.

Turning to C11A U16C U32G C49G C62U, the yeast fitness was no more than 0.5.

For the variant C11A G51C, the yeast fitness worked out at 0.585.

On to C11A G58A G68A A69U A70U, for which the yeast fitness was no more than 0.5.

As for C11G A15U C34A A42C, the yeast fitness was no more than 0.5.

C11A U32A C33U U47A G63A: the yeast fitness is no more than 0.5.

Take C11A U28G C33A A45G A65U: the yeast fitness was no more than 0.5.

C11A U28C A69U: the yeast fitness was no more than 0.5.

As to C11G A14G G17A G48C C62U C66G A70G, the yeast fitness was no more than 0.5.

In the case of C11A U28C A42G A43U C46U C62U, the yeast fitness was no more than 0.5.

As to C11G A14G C27A G38A A65C, the yeast fitness is no more than 0.5.

Turning to C11A U28G G44C, the yeast fitness came to 0.602.

Take C11A U19C: the yeast fitness stood at 0.706.

In the case of C11A U16C G18C A45C A57C G68A, the yeast fitness is no more than 0.5.

In the case of C11G A14U A42U, the yeast fitness came out at 0.638.

Regarding C11G A15C C34U U47C G48A C55U, the yeast fitness was no more than 0.5.

As to C11A G25C C46U G50A, the yeast fitness is no more than 0.5.

For the variant C11A U35A A37U, the yeast fitness is no more than 0.5.

As for C11A U32A C34A A65C, the yeast fitness is no more than 0.5.

Take C11G A15C C24G C46A C66U: the yeast fitness is no more than 0.5.

With C11A U35G C46A C49U C60U, the yeast fitness is no more than 0.5.

Consider C11A U19G A36G C62A A69C, for which the yeast fitness was no more than 0.5.

With C11A G39A, the yeast fitness is 0.63.

For the variant C11A G41A G56A C62A, the yeast fitness is no more than 0.5.

For the variant C11A G51A U53A, the yeast fitness was no more than 0.5.

C11A U13C A14G G44C C46A C49G: the yeast fitness was no more than 0.5.

In the case of C11A U19A A42U A45C U47C C55U A69C, the yeast fitness was no more than 0.5.

With C11A U28G C33A A42C A65U, the yeast fitness was no more than 0.5.

Consider C11A G52C C61G, for which the yeast fitness was found to be 0.618.

With C11A U54C A57U, the yeast fitness was 0.565.

Consider C11G A14C A57C C61A A69C, for which the yeast fitness turned out to be 0.581.

For C11A U16G U53G, the yeast fitness is no more than 0.5.

With C11A U59G G63C, the yeast fitness is no more than 0.5.

As for C11A G25C A57U, the yeast fitness turned out to be 0.513.

Take C11A G25C C29U C62A: the yeast fitness was no more than 0.5.

Turning to C11A U16C U28C U32G C49G C55A, the yeast fitness was no more than 0.5.

Regarding C11A G41A A45U G56C, the yeast fitness is no more than 0.5.

As to C11G A15C C24U A43U G68A, the yeast fitness is no more than 0.5.

Take C11A U19C U26C A40U G44C C46U U64G: the yeast fitness is 0.514.

On to C11G A15G C22A U26A A40U C49U, for which the yeast fitness was no more than 0.5.

For C11G A14C C33G A45U C62G A65G, the yeast fitness was no more than 0.5.

On to C11G A15G A21G A37G A57U C60U C62G, for which the yeast fitness is no more than 0.5.

With C11G A15G C22A A37U A65C C66G, the yeast fitness was no more than 0.5.

For the variant C11A U13A A20G G68C A69C, the yeast fitness amounted to 0.626.

Regarding C11A U59C, the yeast fitness is 0.527.

On to C11A U19A C29A U32A U54C C55G C60G A65G, for which the yeast fitness was no more than 0.5.

For C11A U35A A37C A43G, the yeast fitness was determined as 0.511.

On to C11A U19G A36G U54C A65U, for which the yeast fitness was determined as 0.538.

As to C11G A15C U47G, the yeast fitness is no more than 0.5.

In the case of C11G A15G, the yeast fitness came out at 0.596.

On to C11A U32C G67A, for which the yeast fitness came out at 0.606.

For C11G A14U G17A A36G G41A, the yeast fitness is 0.582.

With C11A U32C, the yeast fitness is 0.739.

Turning to C11A U35G G67A, the yeast fitness was found to be 0.52.

Turning to C11A G41C, the yeast fitness worked out at 0.714.

With C11G A15U C34A A42C G48A C55U, the yeast fitness is no more than 0.5.

Turning to C11A U16A C30G G44C C61A, the yeast fitness was no more than 0.5.

For C11A U19A U47C C55A C61U, the yeast fitness was no more than 0.5.

For C11G A14G A37G G44A G63A, the yeast fitness came to 0.55.
